Source: ChEMBL document CHEMBL4765234 (J Med Chem, 2016)
pEC50, pKi: −log10 of the molar value. Activity calls are given as the source filed them. The rule behind the calls is not given here.

Legend:
[1] = molecular target: T1, Peroxisome proliferator-activated receptor alpha (Homo sapiens) (UniProt Q07869); assay: Displacement of [3H]-[…] from PPARalpha (unknown origin) expressed in baculovirus infected Sf9 insect cells upto 30 uM measured after 10 hrs by microbeta scintillation counting analysis; settings: dose microM <=30, time 10.0 hrs
T1 sequence (whole entry): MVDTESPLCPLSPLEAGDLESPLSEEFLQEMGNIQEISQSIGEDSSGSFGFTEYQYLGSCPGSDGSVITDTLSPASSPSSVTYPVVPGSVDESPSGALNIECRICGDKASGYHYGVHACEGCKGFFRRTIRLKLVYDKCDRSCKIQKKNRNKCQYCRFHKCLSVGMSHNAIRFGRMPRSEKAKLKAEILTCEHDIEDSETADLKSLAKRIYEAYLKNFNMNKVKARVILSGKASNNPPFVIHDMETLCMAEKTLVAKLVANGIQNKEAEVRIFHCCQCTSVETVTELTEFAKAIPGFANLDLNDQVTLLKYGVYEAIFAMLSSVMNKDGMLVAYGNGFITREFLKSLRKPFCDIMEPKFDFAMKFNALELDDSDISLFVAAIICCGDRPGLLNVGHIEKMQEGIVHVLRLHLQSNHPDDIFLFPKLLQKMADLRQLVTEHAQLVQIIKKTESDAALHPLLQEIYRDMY
Outline: (§1)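 Scintillation proximity assay. Sf9 lysates with baculovirus-expressed PPARα (0.3 μg), PPARδ (0.5 μg) or PPARγ (1.25 μg), each with RXRα, were bound via biotinylated DR2 oligo (0.126 nM) to streptavidin yttrium silicate beads. Buffer was HEPES pH 7.8 with KCl, MgCl2, DTT, CHAPS, 14% glycerol and salmon sperm DNA. A 3H reference agonist ligand was used, with 11 compound concentrations, for 10 h. Nonspecific binding was defined with 10000 nM unlabeled reference. Ki was derived from IC50.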

[2] = molecular target: T2, Free fatty acid receptor 1 (Homo sapiens, UniProt O14842); assay: Agonist activity at human recombinant full length GPR40 overexpressed in human HEK293 cells assessed as increase in inositol phosphate accumulation in presence of terbium cryptate-labeled anti IP1/d2-labelled IP1 measured after 120 mins by HTRF assay relative to AMG837; type: functional, cell-based; settings: filed as agonist
T2 sequence (O14842 whole entry): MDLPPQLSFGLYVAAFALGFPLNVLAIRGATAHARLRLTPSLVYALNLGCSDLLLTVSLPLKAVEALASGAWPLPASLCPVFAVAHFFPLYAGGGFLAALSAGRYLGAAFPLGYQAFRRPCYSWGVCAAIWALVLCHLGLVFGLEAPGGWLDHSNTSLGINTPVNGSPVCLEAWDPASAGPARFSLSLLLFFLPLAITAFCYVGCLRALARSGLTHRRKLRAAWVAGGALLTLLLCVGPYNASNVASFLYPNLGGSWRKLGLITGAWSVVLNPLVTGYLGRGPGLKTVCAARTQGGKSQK
Outline: (§2)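 HEK293 hGPR40 cells (20K/well) were cultured overnight, washed, and held in IP1 stimulation buffer. IP-1 was measured by competitive HTRF immunoassay with terbium cryptate anti-IP1 mAb and d2-labelled IP1.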

[3] = molecular target: T2, Free fatty acid receptor 1; assay: Displacement of [3H]-TAK-875 from human recombinant full-length GPR40 expressed in human HEK293 cell membrane incubated for 2 hrs by solid scintillation counting method; type: cell membranes
[4] = molecular target: Free fatty acid receptor 1 (Mus musculus) (UniProt Q76JU9); assay: Agonist activity at Prolink-tagged mouse GPR40 fused with EA-tagged beta-arrestin expressed in human U2OS cells assessed as induction of beta-arrestin recruitment measured after 90 mins by beta-galactosidase based PathHunter assay relative to control; type: cell-based; settings: filed as agonist
Chain of Free fatty acid receptor 1 (Mus musculus) (Q76JU9 whole entry, the tested form may be a part): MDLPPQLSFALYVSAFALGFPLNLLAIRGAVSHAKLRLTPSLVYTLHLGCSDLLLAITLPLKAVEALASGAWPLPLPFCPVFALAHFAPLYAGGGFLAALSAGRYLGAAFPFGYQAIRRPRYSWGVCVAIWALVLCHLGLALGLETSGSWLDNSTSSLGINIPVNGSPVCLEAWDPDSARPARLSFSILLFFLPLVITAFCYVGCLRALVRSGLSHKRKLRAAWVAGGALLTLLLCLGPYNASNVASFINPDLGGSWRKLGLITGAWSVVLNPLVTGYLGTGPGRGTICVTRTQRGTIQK
Outline: (§3)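 PathHunter β-gal complementation. Cells were incubated overnight at 5000/well in medium with 1% heat-inactivated FBS. Compound was added as a 20-point 2-fold series from a top final of 100 μM (1% DMSO) for 90 min at 37 °C, followed by detection reagents and chemiluminescence read after 1 h at rt.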

[5] = molecular target: T3, Peroxisome proliferator-activated receptor delta (Homo sapiens) (UniProt Q03181); assay: Displacement of [3H]-[…] from PPARdelta (unknown origin) expressed in baculovirus infected Sf9 insect cells upto 30 uM measured after 10 hrs by microbeta scintillation counting analysis; settings: dose microM <=30, time 10.0 hrs; outline: as §1
T3 sequence (whole entry): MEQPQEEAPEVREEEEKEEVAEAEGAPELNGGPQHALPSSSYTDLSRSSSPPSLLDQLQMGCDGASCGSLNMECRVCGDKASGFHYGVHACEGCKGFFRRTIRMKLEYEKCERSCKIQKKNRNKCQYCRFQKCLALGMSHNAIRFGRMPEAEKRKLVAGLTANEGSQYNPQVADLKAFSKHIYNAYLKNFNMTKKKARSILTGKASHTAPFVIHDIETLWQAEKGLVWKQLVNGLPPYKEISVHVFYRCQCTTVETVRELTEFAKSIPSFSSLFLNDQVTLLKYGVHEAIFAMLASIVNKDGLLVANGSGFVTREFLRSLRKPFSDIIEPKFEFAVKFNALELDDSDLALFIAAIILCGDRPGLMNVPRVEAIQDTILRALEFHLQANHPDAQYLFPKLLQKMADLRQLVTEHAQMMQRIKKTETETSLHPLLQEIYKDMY

[6] = molecular target: Free fatty acid receptor 1 (Rattus norvegicus) (UniProt Q8K3T4); assay: Agonist activity at Prolink-tagged rat GPR40 fused with EA-tagged beta-arrestin expressed in human U2OS cells assessed as induction of beta-arrestin recruitment measured after 90 mins by beta-galactosidase based PathHunter assay relative to control; type: cell-based; settings: filed as agonist; outline: as §3
Chain of Free fatty acid receptor 1 (Rattus norvegicus) (Q8K3T4 whole entry, the tested form may be a part): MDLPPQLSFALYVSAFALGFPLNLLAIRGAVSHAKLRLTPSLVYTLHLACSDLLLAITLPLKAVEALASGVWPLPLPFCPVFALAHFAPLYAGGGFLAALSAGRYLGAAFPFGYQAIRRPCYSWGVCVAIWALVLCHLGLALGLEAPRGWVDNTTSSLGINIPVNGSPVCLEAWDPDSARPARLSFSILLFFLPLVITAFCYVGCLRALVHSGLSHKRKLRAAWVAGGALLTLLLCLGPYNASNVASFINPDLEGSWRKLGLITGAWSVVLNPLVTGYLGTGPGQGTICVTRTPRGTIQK

[7] = molecular target: T2, Free fatty acid receptor 1; assay: Agonist activity at human recombinant full length GPR40 overexpressed in human HEK293 cells assessed as increase in intracellular calcium level measured over 3 mins by calcium 4 dye based FLIPR assay relative to 100 uM linoleic acid; type: functional, cell-based; settings: filed as agonist
Outline: (§4)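 HEK293 cells overexpressing hGPR40 (25K/well) were cultured overnight in DMEM/F12 with 0.2% FBS and geneticin. Compound was tested at 40 μM–0.1 nM final (20-point, 1% DMSO), and FLIPR fluorescence was read over 3 min.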

[8] = molecular target: Free fatty acid receptor 1 (Mus musculus, UniProt Q76JU9); assay: Agonist activity at Prolink-tagged mouse GPR40 fused with EA-tagged beta-arrestin expressed in human U2OS cells assessed as induction of beta-arrestin recruitment measured after 90 mins by beta-galactosidase based PathHunter assay; type: cell-based; outline: as §3
Chain of Free fatty acid receptor 1 (Mus musculus, UniProt Q76JU9) (Q76JU9 whole entry, the tested form may be a part): as the sequence (Q76JU9 whole entry, the tested form may be a part) above

[9] = molecular target: T2, Free fatty acid receptor 1; assay: Agonist activity at human recombinant full-length Prolink-tagged GPR40 fused with EA-tagged beta-arrestin expressed in human HEK293 cells assessed as induction of beta-arrestin recruitment measured after 90 mins by beta-galactosidase based PathHunter assay relative to control; type: cell-based; settings: filed as agonist; outline: as §3
[10] = molecular target: Free fatty acid receptor 1 (Rattus norvegicus, UniProt Q8K3T4); assay: Agonist activity at Prolink-tagged rat GPR40 fused with EA-tagged beta-arrestin expressed in human U2OS cells assessed as induction of beta-arrestin recruitment measured after 90 mins by beta-galactosidase based PathHunter assay; type: cell-based; outline: as §3
Chain of Free fatty acid receptor 1 (Rattus norvegicus, UniProt Q8K3T4) (Q8K3T4 whole entry, the tested form may be a part): as the sequence (Q8K3T4 whole entry, the tested form may be a part) above

[11] = molecular target: T2, Free fatty acid receptor 1; assay: Agonist activity at human recombinant full-length Prolink-tagged GPR40 fused with EA-tagged beta-arrestin expressed in human HEK293 cells assessed as induction of beta-arrestin recruitment measured after 90 mins by beta-galactosidase based PathHunter assay; type: cell-based; outline: as §3
[12] = Protein binding in plasma (unknown origin) by equilibrium dialysis method; type: ADME, cell-free; settings: human, read-out: PPB
Outline: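 Plasma protein binding measured by equilibrium dialysis.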

[13] = molecular target: T2, Free fatty acid receptor 1; assay: Agonist activity at human recombinant full length GPR40 overexpressed in human HEK293 cells assessed as increase in intracellular calcium level measured over 3 mins by calcium 4 dye based FLIPR assay; type: functional, cell-based; outline: as §4
[14] = molecular target: T2, Free fatty acid receptor 1; assay: Agonist activity at human recombinant full length GPR40 overexpressed in human HEK293 cells assessed as increase in inositol phosphate accumulation in presence of terbium cryptate-labeled anti IP1/d2-labelled IP1 measured after 120 mins by HTRF assay; type: functional, cell-based; outline: as §2
[15] = molecular target: T4, Peroxisome proliferator-activated receptor gamma (Homo sapiens) (UniProt P37231); assay: Displacement of [3H]-[…] from PPARgamma (unknown origin) expressed in baculovirus infected Sf9 insect cells upto 30 uM measured after 10 hrs by microbeta scintillation counting analysis; settings: dose microM <=30, time 10.0 hrs; outline: as §1
T4 sequence (whole entry): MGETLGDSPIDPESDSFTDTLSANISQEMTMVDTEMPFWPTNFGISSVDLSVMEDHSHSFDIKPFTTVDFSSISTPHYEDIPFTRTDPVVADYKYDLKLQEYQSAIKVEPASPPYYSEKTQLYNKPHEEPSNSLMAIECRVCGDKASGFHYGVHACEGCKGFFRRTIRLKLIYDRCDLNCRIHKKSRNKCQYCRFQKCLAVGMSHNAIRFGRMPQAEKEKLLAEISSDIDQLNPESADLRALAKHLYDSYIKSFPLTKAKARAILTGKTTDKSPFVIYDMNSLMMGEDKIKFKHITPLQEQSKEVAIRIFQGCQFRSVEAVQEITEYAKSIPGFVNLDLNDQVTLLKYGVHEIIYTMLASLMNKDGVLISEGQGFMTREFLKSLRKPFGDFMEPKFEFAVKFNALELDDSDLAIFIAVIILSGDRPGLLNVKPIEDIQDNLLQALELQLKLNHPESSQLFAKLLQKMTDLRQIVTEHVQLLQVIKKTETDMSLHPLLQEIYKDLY

| Compound | Activity [1] | Emax [2] | pKi [3] | Emax [4] | Activity [5] | Emax [6] | Emax [7] | pEC50 [8] | Emax [9] | pEC50 [10] | pEC50 [11] | fraction unbound [12] | pEC50 [13] | pEC50 [14] | Activity [15] |
| --- | --- | --- | --- | --- | --- | --- | --- | --- | --- | --- | --- | --- | --- | --- | --- |
| CC#C[C@@H](CC(=O)O)c1ccc(OCc2cc(C)c(CN3CCC4(C=Cc5ccccc54)CC3)s2)cc1 | inactive | 132% | 8.46 | 122% | inactive | 121% | 65% | 9.16 | 127% | 8.96 | 8.41 | < 0.01 | 8.54 | 9.01 | inactive |
| CC#C[C@@H](CC(=O)O)c1ccc(OCc2ccc(CN3CCC4(C=Cc5ccccc54)CC3)c(C(F)(F)F)c2)cc1 | inactive | 255% | 8.96 | 146% | inactive | 135% | 55% | 9.08 | 132% | 8.96 | 8.96 | < 0.01 | 7.70 | 8.72 | inactive |
| CC#C[C@H](CC(=O)O)c1ccc(OCc2ccc(CN3CCC4(C=Cc5ccccc54)CC3)cc2)cc1 | inactive | 166% | 6.51 | 100% | inactive | 101% | 46% | 7.22 | 95% | 6.92 | 6.27 | < 0.01 | 5.55 | 6.44 | inactive |
| O=C(O)CCc1ccc(OCc2ccc(CN3CCC4(C=Cc5ccccc54)CC3)cc2)cc1Cl | inactive | 265% | 6.70 | 116% | inactive | 108% | 59% | 6.96 | 133% | 6.27 | 6.13 | < 0.01 | 6.85 | 7.07 | inactive |
| CC#C[C@@H](CC(=O)O)c1ccc(OCc2ccc(CN3CCC4(C=Cc5ccccc54)CC3)c(Cl)c2)cc1 | inactive | 193% | 8.82 | 149% | inactive | 161% | 47% | 9.08 | 150% | 9.00 | 8.48 | < 0.01 | 7.49 | 8.31 | inactive |
| CC#C[C@@H](CC(=O)O)c1ccc(OCc2ncc(CN3CCC4(C=Cc5ccccc54)CC3)s2)cc1 | inactive | 129% | 6.89 | 115% | inactive | 109% | 63% | 8.14 | 117% | 7.64 | 7.08 | < 0.01 | 8.55 | 7.92 | inactive |
| CC#C[C@@H](CC(=O)O)c1ccc(OCc2ccc(CN3CCC4(CC3)CN(C)c3ccc(C(F)(F)F)cc34)cc2)cc1 | inactive | 275% | 8.57 | 158% | inactive | 154% | 42% | 9.30 | 139% | 9.23 | 8.54 | < 0.01 | 7.85 | 8.33 | inactive |
| CC#C[C@@H](CC(=O)O)c1ccc(OCc2ccc(CN3CCC4(CC3)CN(c3ccccc3)c3ccccc34)cc2)cc1 | inactive | 226% | 8.82 | 130% | inactive | 132% | 53% | 9.21 | 116% | 9.08 | 8.82 | < 0.01 | 7.68 | 8.68 | inactive |
| CC#C[C@@H](CC(=O)O)c1ccc(OCc2nc(C)c(CN3CCC4(C=Cc5ccccc54)CC3)s2)cc1 | inactive | 112% | 7.23 | 118% | inactive | 112% | 62% | 8.42 | 114% | 7.77 | 7.24 | < 0.01 | 7.96 | 8.00 | inactive |
| CC#C[C@@H](CC(=O)O)c1ccc(OCc2cnc(CN3CCC4(C=Cc5ccccc54)CC3)s2)cc1 | inactive | 129% | 6.92 | 127% | inactive | 114% | 62% | 8.42 | 114% | 7.96 | 6.77 | < 0.01 | 8.36 | 8.28 | inactive |
